According to the RNAGym collection of RNA variant scans (doi:10.1038/s41586-018-0170-7):

B1: tRNA (parent)
chain: GUUCCGUUGGCGUAAUGGUAACGCGUCUCCCUCCUAAGGAGAAGACUGCGGGUUCGAGUCCCGUACGGAACG

Variants of: B1
Experiment: yeast fitness, log relative to wild type (ln ratio); higher = fitter; tRNA-Arg(CCU), competitive growth, 37 C, 1 M NaCl
Summary of the method: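 Fitness is the natural log of each genotype's generations divided by the wild type's. Generations were derived as OD-scaled log2 output/input frequency from 125 bp paired-end Illumina counts, weighting replicates by inverse variance. Pools of the tRNA-Arg(CCU) variant library, on a HIS3 centromeric plasmid in BY4742 lacking the chromosomal gene, grew ~6.5 generations (~26.5 h) in SC-HIS 1M NaCl at 37 °C after 4 generations in SC-HIS at 30 °C.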

| Variant | yeast fitness (ln) |
| --- | --- |
| GCUCCGUUGGCGUAAUGGUAACGCGUUUCCCUCCUAAGGAGACGAUUGCGGGUUCGAGUCCCGUACGGAAUG | -0.0612 |
| GCUCCGUUGGCGUAAUGGUAACGCGUUUCCCUCCUAAGGAGACGACUGCGGGUUCGAGUCCCGUAUGGAGUG | -0.207 |
| GCUCCGUUGGCGUAAUGGUAACGCGUUUCCCUCCUAAGGAGACGACUGCGGGUUCGAGUCCCGUAAGGAUUG | -0.319 |
| GCUCCGUUGGCGUAAUGGUAACGCGUUUCCCUCCUAAGGAGACGAUUGCGGGUUCGAGUCCCGUAAGGGUCG | -0.263 |
| GCUCCGUUGGCGUAAUGGUAACGCGUUUCCCUCCUAAGGAGACGACUGCGGGUUCGAGUCCCGUAAGGGGUG | -0.328 |
| GCUCCGUUGGCGUAAUGGUAACGCGUUUCCCUCCUAAGGAGAAGAUUGCGGGUUCGAGUCCCGUAAGGAAUG | -0.0945 |
| GCUCCGUUGGCGUAAUGGUAACGCGUUUCCCUCCUAAGGAGACGACUGCGGGUUCGAGUCCCGUAAGGAUCG | -0.145 |
| GCUCCGUUGGCGUAAUGGUAACGCGUUUCCCUCCUAAGGAGACGACUGCGGGUUCGAGUCCCGUAAGGAGCG | -0.0848 |
| GCUCCGUUGGCGUAAUGGUAACGCGUUUCCCUCCUAAGGAGAAGACUGCGGGUUCGAGUCCCGUACGGGGUG | -0.0353 |
| GCUCCGUUGGCGUAAUGGUAACGCGUUUCCCUCCUAAGGAGAAGAUUGCGGGUUCGAGUCCCGUAAGGAUCG | -0.0366 |
| GCUCCGUUGGCGUAAUGGUAACGCGUUUCCCUCCUAAGGAGAAGAUUGCGGGUUCGAGUCCCGUAAGGAGCG | -0.137 |
| GCUCCGUUGGCGUAAUGGUAACGCGUUUCCCUCCUAAGGAGACGACUGCGGGUUCGAGUCCCGUAAGGAGUG | -0.111 |
| GCUCCGUUGGCGUAAUGGUAACGCGUUUCCCUCCUAAGGAGAAGACUGCGGGUUCGAGUCCCGUACGGGUUG | -0.278 |
| GCUCCGUUGGCGUAAUGGUAACGCGUUUCCCUCCUAAGGAGAAGAUUGCGGGUUCGAGUCCCGUAAGGAGUG | -0.181 |
| GCUCCGUUGGCGUAAUGGUAACGCGUUUCCCUCCUAAGGAGACGACUGCGGGUUCGAGUCCCGUAUGGAUUG | -0.343 |
| GCUCCGUUGGCGUAAUGGUAACGCGUUUCCCUCCUAAGGAGACGAUUGCGGGUUCGAGUCCCGUAUGGGGCG | -0.303 |
| GCUCCGUUGGCGUAAUGGUAACGCGUUUCCCUCCUAAGGAGACGAUUGCGGGUUCGAGUCCCGUAUGGGUCG | -0.259 |
| GCUCCGUUGGCGUAAUGGUAACGCGUUUCCCUCCUAAGGAGAAGACUGCGGGUUCGAGUCCCGUACGGGACG | -0.23 |
| GCUCCGUUGGCGUAAUGGUAACGCGUUUCCCUCCUAAGGAGAAGAUUGCGGGUUCGAGUCCCGUACGGAUUG | -0.09 |

| Variant | yeast fitness (ln) |
| --- | --- |
| GCUCCGUUGGCGUAAUGGUAACGCGUUUCCCUCCUAAGGAGACGACUGCGGGUUCGAGUCCCGUAUGGGUCG | -0.439 |
| GCUCCGUUGGCGUAAUGGUAACGCGUUUCCCUCCUAAGGAGACGACUGCGGGUUCGAGUCCCGUAUGGGGCG | -0.332 |
| GCUCCGUUGGCGUAAUGGUAACGCGUUUCCCUCCUAAGGAGACGAUUGCGGGUUCGAGUCCCGUAAGGAAUG | -0.132 |
| GCUCCGUUGGCGUAAUGGUAACGCGUUUCCCUCCUAAGGAGACGACUGCGGGUUCGAGUCCCGUAUGGAAUG | -0.311 |
| GCUCCGUUGGCGUAAUGGUAACGCGUUUCCCUCCUAAGGAGACGAUUGCGGGUUCGAGUCCCGUAUGGGUUG | -0.46 |
| GCUCCGUUGGCGUAAUGGUAACGCGUUUCCCUCCUAAGGAGAAGACUGCGGGUUCGAGUCCCGUACGGAUUG | -0.104 |
| GCUCCGUUGGCGUAAUGGUAACGCGUUUCCCUCCUAAGGAGAAGAUUGCGGGUUCGAGUCCCGUACGGGGUG | -0.0348 |
| GCUCCGUUGGCGUAAUGGUAACGCGUUUCCCUCCUAAGGAGAAGAUUGCGGGUUCGAGUCCCGUAAGGGGCG | -0.227 |
| GCUCCGUUGGCGUAAUGGUAACGCGUUUCCCUCCUAAGGAGAAGAUUGCGGGUUCGAGUCCCGUAAGGGUCG | -0.114 |
| GCUCCGUUGGCGUAAUGGUAACGCGUUUCCCUCCUAAGGAGACGACUGCGGGUUCGAGUCCCGUAAGGGUUG | -0.443 |
| GCUCCGUUGGCGUAAUGGUAACGCGUUUCCCUCCUAAGGAGACGAUUGCGGGUUCGAGUCCCGUAAGGGUUG | -0.472 |
| GCUCCGUUGGCGUAAUGGUAACGCGUUUCCCUCCUAAGGAGACGAUUGCGGGUUCGAGUCCCGUAAGGAGUG | -0.105 |
| GCUCCGUUGGCGUAAUGGUAACGCGUUUCCCUCCUAAGGAGACGAUUGCGGGUUCGAGUCCCGUAUGGAAUG | -0.174 |
| GCUCCGUUGGCGUAAUGGUAACGCGUUUCCCUCCUAAGGAGAAGACUGCGGGUUCGAGUCCCGUACGGGGCG | -0.0516 |
| GCUCCGUUGGCGUAAUGGUAACGCGUUUCCCUCCUAAGGAGAAGACUGCGGGUUCGAGUCCCGUACGGGUCG | -0.175 |
| GCUCCGUUGGCGUAAUGGUAACGCGUUUCCCUCCUAAGGAGAAGAUUGCGGGUUCGAGUCCCGUAAGGGUUG | -0.387 |
| GCUCCGUUGGCGUAAUGGUAACGCGUUUCCCUCCUAAGGAGAAGAUUGCGGGUUCGAGUCCCGUACGGGACG | -0.319 |
| GCUCCGUUGGCGUAAUGGUAACGCGUUUCCCUCCUAAGGAGACGACUGCGGGUUCGAGUCCCGUAUGGAACG | -0.15 |
| GCUCCGUUGGCGUAAUGGUAACGCGUUUCCCUCCUAAGGAGACGACUGCGGGUUCGAGUCCCGUAAGGAACG | -0.155 |
